# Reference: ChEMBL document CHEMBL3098013, “Novel pyrazole integrated 1,3,4-oxadiazoles: synthesis, characterization and antimicrobial evaluation” (2014)
# Columns and labels:
# Type in all cases: functional
# Staphylococcus aureus [1] = assay: Antimicrobial activity against Staphylococcus aureus MTCC 96 at 100 ug/ml after 24 hrs by disc diffusion method; conditions: MTCC 96, 24 h, read-out: DIZ
# Procedure, shortened: (§1)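 Agar diffusion read-out is the diameter of the inhibition zone in mm. Each test was run in six replicates and reported as mean ± standard deviation, taken from at least three determinations.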
# Fusarium verticillioides [2] = assay: Antimicrobial activity against Fusarium moniliforme MTCC 156 after 48 hrs by microdilution method; conditions: MTCC 156, 48 h
# Procedure, shortened: (§2)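 The minimal inhibitory concentration was determined by dilution, alongside minimal bactericidal concentration for bacterial strains and minimal fungicidal concentration for fungal strains. Tests were run in six replicates, and the value is the mean of at least three determinations.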
# Fusarium oxysporum [3] = assay: Antimicrobial activity against Fusarium oxysporum MTCC 284 at 100 ug/ml after 48 hrs by disc diffusion method; conditions: MTCC 284, 48 h, read-out: DIZ; procedure, shortened: as §1
# Escherichia coli [4] = assay: Antimicrobial activity against Escherichia coli MTCC 724 at 50 ug/ml after 24 hrs by disc diffusion method; conditions: MTCC 724, 24 h, read-out: DIZ; procedure, shortened: as §1
# Bacillus cereus [5] = assay: Antimicrobial activity against Bacillus cereus MTCC 8372 at 50 ug/ml after 24 hrs by disc diffusion method; conditions: MTCC 8372, 24 h, read-out: DIZ; procedure, shortened: as §1
# Aspergillus niger [6] = assay: Antimicrobial activity against Aspergillus niger MTCC 281 at 50 ug/ml after 48 hrs by disc diffusion method; conditions: MTCC 281, 48 h, read-out: DIZ; procedure, shortened: as §1
# Fusarium oxysporum [7] = assay: Antimicrobial activity against Fusarium oxysporum MTCC 284 after 48 hrs by microdilution method; conditions: MTCC 284, 48 h; procedure, shortened: as §2
# Aspergillus niger [8] = assay: Antimicrobial activity against Aspergillus niger MTCC 281 at 100 ug/ml after 48 hrs by disc diffusion method; conditions: MTCC 281, 48 h, read-out: DIZ; procedure, shortened: as §1
# Fusarium oxysporum [9] = assay: Antimicrobial activity against Fusarium oxysporum MTCC 284 at 50 ug/ml after 48 hrs by disc diffusion method; conditions: MTCC 284, 48 h, read-out: DIZ; procedure, shortened: as §1
# Escherichia coli [10] = assay: Antimicrobial activity against Escherichia coli MTCC 724 after 24 hrs by microdilution method; conditions: MTCC 724, 24 h; procedure, shortened: as §2
# Fusarium verticillioides [11] = assay: Antimicrobial activity against Fusarium moniliforme MTCC 156 at 50 ug/ml after 48 hrs by disc diffusion method; conditions: MTCC 156, 48 h, read-out: DIZ; procedure, shortened: as §1
# Aspergillus flavus [12] = assay: Antimicrobial activity against Aspergillus flavus MTCC 873 after 48 hrs by microdilution method; conditions: MTCC 873, 48 h; procedure, shortened: as §2
# Fusarium verticillioides [13] = assay: Antimicrobial activity against Fusarium moniliforme MTCC 156 at 100 ug/ml after 48 hrs by disc diffusion method; conditions: MTCC 156, 48 h, read-out: DIZ; procedure, shortened: as §1
# Aspergillus flavus [14] = assay: Antimicrobial activity against Aspergillus flavus MTCC 873 at 100 ug/ml after 48 hrs by disc diffusion method; conditions: MTCC 873, 48 h, read-out: DIZ; procedure, shortened: as §1
# Klebsiella pneumoniae [15] = assay: Antimicrobial activity against Klebsiella pneumoniae MTCC 3384 after 24 hrs by microdilution method; conditions: MTCC 3384, 24 h; procedure, shortened: as §2
# Klebsiella pneumoniae [16] = assay: Antimicrobial activity against Klebsiella pneumoniae MTCC 3384 at 50 ug/ml after 24 hrs by disc diffusion method; conditions: MTCC 3384, 24 h, read-out: DIZ; procedure, shortened: as §1
# Bacillus cereus [17] = assay: Antimicrobial activity against Bacillus cereus MTCC 8372 at 100 ug/ml after 24 hrs by disc diffusion method; conditions: MTCC 8372, 24 h, read-out: DIZ; procedure, shortened: as §1
# Aspergillus flavus [18] = assay: Antimicrobial activity against Aspergillus flavus MTCC 873 at 50 ug/ml after 48 hrs by disc diffusion method; conditions: MTCC 873, 48 h, read-out: DIZ; procedure, shortened: as §1
# Bacillus cereus [19] = assay: Antimicrobial activity against Bacillus cereus MTCC 8372 after 24 hrs by microdilution method; conditions: MTCC 8372, 24 h; procedure, shortened: as §2
# Staphylococcus aureus [20] = assay: Antimicrobial activity against Staphylococcus aureus MTCC 96 after 24 hrs by microdilution method; conditions: MTCC 96, 24 h; procedure, shortened: as §2
# Staphylococcus aureus [21] = assay: Antimicrobial activity against Staphylococcus aureus MTCC 96 at 50 ug/ml after 24 hrs by disc diffusion method; conditions: MTCC 96, 24 h, read-out: DIZ; procedure, shortened: as §1
# Klebsiella pneumoniae [22] = assay: Antimicrobial activity against Klebsiella pneumoniae MTCC 3384 at 100 ug/ml after 24 hrs by disc diffusion method; conditions: MTCC 3384, 24 h, read-out: DIZ; procedure, shortened: as §1
# Aspergillus niger [23] = assay: Antimicrobial activity against Aspergillus niger MTCC 281 after 48 hrs by microdilution method; conditions: MTCC 281, 48 h; procedure, shortened: as §2
# Escherichia coli [24] = assay: Antimicrobial activity against Escherichia coli MTCC 724 at 100 ug/ml after 24 hrs by disc diffusion method; conditions: MTCC 724, 24 h, read-out: DIZ; procedure, shortened: as §1
Structure (SMILES),zone of inhibition at 100 µg/mL (Staphylococcus aureus [1]) [mm],MFC (Fusarium verticillioides [2]) [µg/mL],MIC (Fusarium verticillioides [2]) [µg/mL],zone of inhibition at 100 µg/mL (Fusarium oxysporum [3]) [mm],zone of inhibition at 50 µg/mL (Escherichia coli [4]) [mm],zone of inhibition at 50 µg/mL (Bacillus cereus [5]) [mm],zone of inhibition at 50 µg/mL (Aspergillus niger [6]) [mm],MFC (Fusarium oxysporum [7]) [µg/mL],MIC (Fusarium oxysporum [7]) [µg/mL],zone of inhibition at 100 µg/mL (Aspergillus niger [8]) [mm],zone of inhibition at 50 µg/mL (Fusarium oxysporum [9]) [mm],MBC (Escherichia coli [10]) [µg/mL],MIC (Escherichia coli [10]) [µg/mL],zone of inhibition at 50 µg/mL (Fusarium verticillioides [11]) [mm],MFC (Aspergillus flavus [12]) [µg/mL],MIC (Aspergillus flavus [12]) [µg/mL],zone of inhibition at 100 µg/mL (Fusarium verticillioides [13]) [mm],zone of inhibition at 100 µg/mL (Aspergillus flavus [14]) [mm],MBC (Klebsiella pneumoniae [15]) [µg/mL],MIC (Klebsiella pneumoniae [15]) [µg/mL],further results
Cc1c(-c2nnc(-c3ccccc3)o2)c(-c2ccc(Cl)cc2)nn1-c1ccccc1,10,270,40,22,11,6,8,215,30,10,14,250,40,5,275,50,8,10,250,50,zone of inhibition at 50 µg/mL (Klebsiella pneumoniae [16]): 5 mm; zone of inhibition at 100 µg/mL (Bacillus cereus [17]): 10 mm; zone of inhibition at 50 µg/mL (Aspergillus flavus [18]): 6 mm; MBC (Bacillus cereus [19]): 240 µg/mL; MIC (Bacillus cereus [19]): 40 µg/mL; MBC (Staphylococcus aureus [20]): 250 µg/mL; MIC (Staphylococcus aureus [20]): 50 µg/mL; zone of inhibition at 50 µg/mL (Staphylococcus aureus [21]): 5 mm; zone of inhibition at 100 µg/mL (Klebsiella pneumoniae [22]): 9 mm; MFC (Aspergillus niger [23]): 275 µg/mL; MIC (Aspergillus niger [23]): 50 µg/mL; zone of inhibition at 100 µg/mL (Escherichia coli [24]): 18 mm
COc1cc(-c2nnc(-c3c(-c4cc(OC)c(OC)c(OC)c4)nn(-c4ccccc4)c3C)o2)cc(OC)c1OC,24,225,25,21,21,12,11,220,25,25,14,150,20,12,215,30,22,23,155,20,zone of inhibition at 50 µg/mL (Klebsiella pneumoniae [16]): 11 mm; zone of inhibition at 100 µg/mL (Bacillus cereus [17]): 23 mm; zone of inhibition at 50 µg/mL (Aspergillus flavus [18]): 18 mm; MBC (Bacillus cereus [19]): 160 µg/mL; MIC (Bacillus cereus [19]): 20 µg/mL; MBC (Staphylococcus aureus [20]): 150 µg/mL; MIC (Staphylococcus aureus [20]): 20 µg/mL; zone of inhibition at 50 µg/mL (Staphylococcus aureus [21]): 10 mm; zone of inhibition at 100 µg/mL (Klebsiella pneumoniae [22]): 21 mm; MFC (Aspergillus niger [23]): 225 µg/mL; MIC (Aspergillus niger [23]): 25 µg/mL; zone of inhibition at 100 µg/mL (Escherichia coli [24]): 36 mm
Cc1c(-c2nnc(-c3ccccc3)o2)c(-c2ccccc2)nn1-c1ccccc1,7,290,55,8,5,5,5,275,50,8,3,260,40,4,280,40,6,8,220,30,zone of inhibition at 50 µg/mL (Klebsiella pneumoniae [16]): 6 mm; zone of inhibition at 100 µg/mL (Bacillus cereus [17]): 9 mm; zone of inhibition at 50 µg/mL (Aspergillus flavus [18]): 4 mm; MBC (Bacillus cereus [19]): 230 µg/mL; MIC (Bacillus cereus [19]): 35 µg/mL; MBC (Staphylococcus aureus [20]): 240 µg/mL; MIC (Staphylococcus aureus [20]): 35 µg/mL; zone of inhibition at 50 µg/mL (Staphylococcus aureus [21]): 6 mm; zone of inhibition at 100 µg/mL (Klebsiella pneumoniae [22]): 14 mm; MFC (Aspergillus niger [23]): 270 µg/mL; MIC (Aspergillus niger [23]): 45 µg/mL; zone of inhibition at 100 µg/mL (Escherichia coli [24]): 6 mm
COc1ccc(-c2nnc(-c3c(-c4ccccc4)nn(-c4ccccc4)c3C)o2)cc1,12,290,50,12,8,5,6,280,50,12,8,235,45,9,270,45,11,14,240,45,zone of inhibition at 50 µg/mL (Klebsiella pneumoniae [16]): 9 mm; zone of inhibition at 100 µg/mL (Bacillus cereus [17]): 12 mm; zone of inhibition at 50 µg/mL (Aspergillus flavus [18]): 8 mm; MBC (Bacillus cereus [19]): 220 µg/mL; MIC (Bacillus cereus [19]): 35 µg/mL; MBC (Staphylococcus aureus [20]): 225 µg/mL; MIC (Staphylococcus aureus [20]): 35 µg/mL; zone of inhibition at 50 µg/mL (Staphylococcus aureus [21]): 6 mm; zone of inhibition at 100 µg/mL (Klebsiella pneumoniae [22]): 11 mm; MFC (Aspergillus niger [23]): 275 µg/mL; MIC (Aspergillus niger [23]): 45 µg/mL; zone of inhibition at 100 µg/mL (Escherichia coli [24]): 12 mm
COc1cc(-c2nnc(-c3c(-c4ccccc4)nn(-c4ccccc4)c3C)o2)cc(OC)c1OC,12,300,55,10,20,4,5,275,40,12,8,150,20,7,275,45,10,13,160,20,zone of inhibition at 50 µg/mL (Klebsiella pneumoniae [16]): 10 mm; zone of inhibition at 100 µg/mL (Bacillus cereus [17]): 13 mm; zone of inhibition at 50 µg/mL (Aspergillus flavus [18]): 4 mm; MBC (Bacillus cereus [19]): 230 µg/mL; MIC (Bacillus cereus [19]): 35 µg/mL; MBC (Staphylococcus aureus [20]): 250 µg/mL; MIC (Staphylococcus aureus [20]): 40 µg/mL; zone of inhibition at 50 µg/mL (Staphylococcus aureus [21]): 5 mm; zone of inhibition at 100 µg/mL (Klebsiella pneumoniae [22]): 20 mm; MFC (Aspergillus niger [23]): 275 µg/mL; MIC (Aspergillus niger [23]): 40 µg/mL; zone of inhibition at 100 µg/mL (Escherichia coli [24]): 32 mm
Cc1c(C(=O)NNC(=O)c2ccccc2)c(-c2ccccc2)nn1-c1ccccc1,18,260,50,10,13,8,8,260,40,14,8,190,25,6,275,50,9,12,200,25,zone of inhibition at 50 µg/mL (Klebsiella pneumoniae [16]): 8 mm; zone of inhibition at 100 µg/mL (Bacillus cereus [17]): 16 mm; zone of inhibition at 50 µg/mL (Aspergillus flavus [18]): 10 mm; MBC (Bacillus cereus [19]): 180 µg/mL; MIC (Bacillus cereus [19]): 25 µg/mL; MBC (Staphylococcus aureus [20]): 200 µg/mL; MIC (Staphylococcus aureus [20]): 25 µg/mL; zone of inhibition at 50 µg/mL (Staphylococcus aureus [21]): 6 mm; zone of inhibition at 100 µg/mL (Klebsiella pneumoniae [22]): 14 mm; MFC (Aspergillus niger [23]): 215 µg/mL; MIC (Aspergillus niger [23]): 30 µg/mL; zone of inhibition at 100 µg/mL (Escherichia coli [24]): 18 mm
Cc1c(-c2nnc(-c3ccccc3)o2)c(-c2ccc([N+](=O)[O-])cc2)nn1-c1ccccc1,18,275,45,10,9,14,8,280,40,12,8,190,25,5,290,50,14,14,180,25,zone of inhibition at 50 µg/mL (Klebsiella pneumoniae [16]): 9 mm; zone of inhibition at 100 µg/mL (Bacillus cereus [17]): 20 mm; zone of inhibition at 50 µg/mL (Aspergillus flavus [18]): 6 mm; MBC (Bacillus cereus [19]): 150 µg/mL; MIC (Bacillus cereus [19]): 20 µg/mL; MBC (Staphylococcus aureus [20]): 150 µg/mL; MIC (Staphylococcus aureus [20]): 20 µg/mL; zone of inhibition at 50 µg/mL (Staphylococcus aureus [21]): 10 mm; zone of inhibition at 100 µg/mL (Klebsiella pneumoniae [22]): 12 mm; MFC (Aspergillus niger [23]): 290 µg/mL; MIC (Aspergillus niger [23]): 40 µg/mL; zone of inhibition at 100 µg/mL (Escherichia coli [24]): 18 mm
